In ChEMBL document CHEMBL1132804, “Inhibitors of src tyrosine kinase: the preparation and structure-activity relationship of 4-anilino-3-cyanoquinolines and 4-anilinoquinazolines” (Bioorg Med Chem Lett, 2000):

The compounds below were run against T1, Proto-oncogene tyrosine-protein kinase Src (Homo sapiens, UniProt P12931) (assay: In vitro inhibition of c-src tyrosine kinase.).
Procedure, shortened: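 ELISA tyrosine kinase kit format. ATP was then added to start the reaction, which ran 1 h at 30 °C and was stopped with EDTA. Duplicate testing; IC50 is the average of two determinations.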

T1 sequence (P12931 2-536 limits assumed): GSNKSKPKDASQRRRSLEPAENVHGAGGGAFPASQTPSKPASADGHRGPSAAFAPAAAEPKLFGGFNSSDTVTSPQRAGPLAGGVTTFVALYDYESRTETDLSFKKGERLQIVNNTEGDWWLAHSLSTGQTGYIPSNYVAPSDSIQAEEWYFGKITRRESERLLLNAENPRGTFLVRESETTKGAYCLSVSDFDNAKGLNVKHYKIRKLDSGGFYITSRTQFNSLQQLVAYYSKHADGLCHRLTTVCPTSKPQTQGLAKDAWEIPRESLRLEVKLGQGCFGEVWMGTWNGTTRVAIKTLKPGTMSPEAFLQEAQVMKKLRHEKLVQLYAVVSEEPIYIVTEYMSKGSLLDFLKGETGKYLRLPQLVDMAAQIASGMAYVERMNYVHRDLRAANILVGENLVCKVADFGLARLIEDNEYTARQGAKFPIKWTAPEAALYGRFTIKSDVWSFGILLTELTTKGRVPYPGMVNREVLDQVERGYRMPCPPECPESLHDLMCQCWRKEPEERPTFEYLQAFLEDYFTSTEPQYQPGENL

Point of comparison: `CCCCCCCCCCCCOc1c(OC)cc(Nc2c(C#N)cnc3cc(OC)c(OC)cc23)cc1OC`, IC50 180 nM. Against it:
- COc1cc2ncc(CO)c(Nc3cc(OC)c(OC)c(OC)c3)c2cc1OC — higher, > 10000 nM
- COc1cc2ncnc(Nc3cc(OC)c(OC)c(OC)c3)c2cc1OC — 1.6-fold higher, 280 nM
- COc1cc2ncc(C#N)c(Nc3cc(OC)c(OC(C)C)c(OC)c3)c2cc1OC — 1.6-fold lower, 110 nM
- COc1cc2nccc(Nc3cc(OC)c(OC)c(OC)c3)c2cc1OC — within 1.5-fold, 200 nM
- COc1cc2c(Nc3cc(OC)c(OC)c(OC)c3)c(C#N)cnc2cc1OCCCN1CCCCC1 — 34-fold lower, 5.3 nM
- COc1cc2ncnc(Nc3cc(OC)c(OC(C)(C)C)c(OC)c3)c2cc1OC — 15-fold higher, 2700 nM
- CCOc1c(OC)cc(Nc2c(C#N)cnc3cc(OC)c(OC)cc23)cc1OC — 2.9-fold lower, 63 nM
- COc1cc2ncnc(Nc3cc(OC)c(OC(C)C)c(OC)c3)c2cc1OC — 4.6-fold higher, 830 nM
- CCCCCCCCCCCCOc1c(OC)cc(Nc2ncnc3cc(OC)c(OC)cc23)cc1OC — 29-fold higher, 5200 nM
- CCOC(=O)c1cnc2cc(OC)c(OC)cc2c1Nc1cc(OC)c(OC)c(OC)c1 — higher, > 10000 nM
- COc1cc2ncc(C#N)c(Nc3cc(OC)c(OC)c(OC)c3)c2cc1OC — 5.1-fold lower, 35 nM
- COc1cc2ncc(C#N)c(Oc3cc(OC)c(OC)c(OC)c3)c2cc1OC — 1.6-fold higher, 290 nM
- CCCCOc1c(OC)cc(Nc2ncnc3cc(OC)c(OC)cc23)cc1OC — 2.7-fold higher, 490 nM
- COc1cc2ncc(C#N)c(Nc3cc(OC)c(OC)c(OC)c3C)c2cc1OC — 2.6-fold higher, 470 nM
- COc1ccc(Nc2c(C#N)cnc3cc(OC)c(OC)cc23)cc1OC — 5.3-fold higher, 950 nM
- COc1cc2ncc(C#N)c(Nc3cc(OC)c(OC)c(OC)c3Br)c2cc1OC — within 1.5-fold, 170 nM
- CCOc1c(OC)cc(Nc2ncnc3cc(OC)c(OC)cc23)cc1OC — 1.9-fold higher, 340 nM
- COc1cc2c(Nc3cc(OC)c(OC)c(OC)c3)c(C#N)cnc2cc1OCCCN1CCC(O)CC1 — 33-fold lower, 5.5 nM
- COc1cc(Nc2c(C#N)cnc3cc(OC)c(OC)cc23)cc(OC)c1 — 5.4-fold higher, 980 nM

What follows are compounds tested against T1, Proto-oncogene tyrosine-protein kinase Src (assay: Inhibition of Src kinase at 100 nM ATP).
Procedure, shortened: (§1)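 ATP-dependence study in the same ELISA format. Human c-Src protein (3 units/reaction) and cdc2 substrate peptide were in Tris-HCl pH 7.5 buffer with MgCl₂, EGTA and Na₃VO₄. Compound preincubation was 10 min at 30 °C. The reaction was started with ATP at four final levels (100, 500, 1000, 5000), run 1 h at 30 °C and stopped with EDTA. IC50 was determined at each ATP level.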

Compound `COc1cc2ncc(C#N)c(Nc3cc(OC)c(OC)c(OC)c3)c2cc1OC` has an IC50 of 34 nM.

These compounds were tested against T1, Proto-oncogene tyrosine-protein kinase Src (assay: Inhibition of Src kinase at 5000 nM ATP).
Procedure, shortened: as §1

Compound `COc1cc2ncc(C#N)c(Nc3cc(OC)c(OC)c(OC)c3)c2cc1OC` has an IC50 of 650 nM.

Each compound was assayed against T1, Proto-oncogene tyrosine-protein kinase Src (assay: Inhibition of Src kinase at 1000 nM ATP).
Procedure, shortened: as §1

Work on `COc1cc2ncc(C#N)c(Nc3cc(OC)c(OC)c(OC)c3)c2cc1OC` yielded an IC50 of 190 nM.

Each compound was assayed against T1, Proto-oncogene tyrosine-protein kinase Src (assay: Inhibition of Src kinase at 500 nM ATP).
Procedure, shortened: as §1

`COc1cc2ncc(C#N)c(Nc3cc(OC)c(OC)c(OC)c3)c2cc1OC` gave an IC50 of 108 nM.
